Test system: HeLa cells
Assay: Protein fatty-acylation levels in cells by chemical reporter alk-14
Assay type: cell-based, human
Conditions: nuclear lysates, in-gel fluorescence, Sirt2 inhibitor
Procedure, shortened: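 HeLa cells with Sirt2 perturbed by siRNA knockdown or a selective Sirt2 inhibitor were cultured with fatty-acid chemical reporter alk-14. After harvest, cytosolic and nuclear lysates were prepared and core histones extracted. Reporter-labeled proteins were conjugated to a rhodamine dye by azide-alkyne click chemistry, and fatty-acylation levels were compared by fluorescence.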

For `N#C/C(=C\c1ccc(-c2cc(Cl)ccc2Cl)o1)C(=O)Nc1cccc2ncccc12` [AGK2], the “labeling of core histones by alk-14” value was “enhanced”.

Reference: PMC4382910 (Angewandte Chemie (International ed. in English), 2014)
